Hits are enriched below; roughly 2.3% of the tested compounds scored in any of these assays.
TRPC4 PAM: allosterically enhances the mouse TRPC4 cation channel | HEK293 TRPC4beta/mu-opioid, DAMGO EC20, Fluo-4 Ca2+ flux; active compounds read high | B-score at 10 µM | hit rate 0.42% among 310,000;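 active means B-score of calcium response area above 5 SD of library B-scores, with initial fluorescence ratio within 5 SD of library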;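 further: B-score of integrated fluorescence ratio over time as area under calcium response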
TRPC4 agonist: activators of mouse TRPC4 channel; Q9QUQ5; HEK293 TRPC4beta/mu-opioid, Fluo4 calcium fluorescence; active compounds read high; B-score at 10 µM; hit rate 0.49% among 310,000; AID 2237;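 active means B-score above 5 SD of library B-scores, and initial fluorescence ratio not above library mean plus 5 SD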;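 further: positive B-score marks a calcium rise read as TRPC4 activation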
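Material: HEK293 stable line with TRPC4beta plus mu-opioid receptor; technique: Fluo4 calcium-sensitive dye fluorescence, kinetic, 1 Hz baseline; timing: Fluo4 dye loading 45 min at room temperature, 110 s recording; controls: assay buffer as low control, maximal DAMGO as high control; read-out: integrated baseline-normalised fluorescence ratio, converted to per-well B score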
TRPC6 inhibitor: blocks the mouse TRPC6 cation channel; Q61143; HEK293-TRPC6, membrane potential dye, ACh-evoked depolarization; active compounds read low; B-score at 10 µM; hit rate 1.1% among 310,000;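 active means B-score under library mean minus 3 SD, initial fluorescence not abnormally high, positive integrated signal ratio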;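 further: B-score derived from integrated fluorescence ratio over the kinetic read; more negative B-score means stronger inhibition of depolarization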
TRPC6 act: activates the mouse TRPC6 cation channel. HEK293-TRPC6 membrane potential dye fluorescence; active compounds read high. B-score at 10 µM. hit rate 0.13% among 310,000. Q61143;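 active means B-score of the integrated fluorescence ratio above library mean plus 3 SD, and starting fluorescence ratio within library mean plus 5 SD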;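 further: higher score means more depolarization so channel activation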
TRPC4 block: blocks the mouse TRPC4 cation channel | B-score at 10 µM | HEK293 TRPC4beta/mu-opioid, DAMGO-evoked Fluo4 calcium flux; active compounds read low | hit rate 0.39% among 300,000;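 active means B-score over 3 SD under the library average, no early fluorescence shift, positive overall ratio signal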
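Assay system: HEK293 cells with stable TRPC4beta plus mu-opioid receptor expression. Dosing: single dose. Measured by: Fluo4 Ca2+ flux fluorescence. Also added: DAMGO in two steps, submaximal then maximal. Read-out: B score from integrated Fluo4 fluorescence ratio.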
Active calls of the source: *; i = inactive.

SMILES	TRPC4 PAM	TRPC4 agonist	TRPC6 inhibitor	TRPC6 act	TRPC4 block
O=C(CCC(=O)NNc1nc2ccccc2c2nc(-c3ccccc3)nn12)NCCCN1CCOCC1	i	i	i	i	i
CC(C)=CCCC(C)CN1CCC(n2nccc2NC(=O)C2CCCC2)CC1 (stereo not drawn)	i	i	i	i	-5*
CCOc1ccc2c(c1)sc(N)[n+]2Cc1cc(C)cc2cccnc12	i	i	i	i	-7*
CCCN1C2=NCCN2c2cc(C)c(C)cc21	i	i	i	i	-7*
Cc1ccccc1C(=O)N1CCC(n2nccc2NC(=O)CCOc2ccccc2)CC1	i	i	i	i	i
CCc1noc(C)c1C(=O)Nc1ccc(S(=O)(=O)N2CCCCC2)cc1	i	i	i	i	i
CCOc1ncccc1C(=O)NNC(=O)c1csc(N2CCOCC2)n1	i	i	i	i	i
COc1ccc(Cl)cc1NC(=O)CCN1CCN(c2ccccc2C)CC1	i	i	i	i	i
Cc1cccc(N2CCN(C(=O)CN3CCOc4ccccc43)CC2C)c1 (stereo not drawn)	i	i	i	i	i
Cc1cccc(NC(=O)c2cc3c(=O)n4ccccc4nc3s2)c1	i	i	i	i	i
CCCCCN1C2=NCCN2c2ccccc21	i	i	i	i	-6*
C=C(c1ccc(O)cc1)c1ccc(O)cc1	i	i	i	i	-6*
COC(=O)c1c(NC(=O)C2CCCCC2C(=O)O)sc2c1CCCCC2 (stereo not drawn)	i	i	i	i	i
COc1ccc(C(=O)NCCS(=O)(=O)NC(C)c2ccccc2)cc1 (stereo not drawn)	i	i	i	i	i
COc1ccc(OCC(=O)N2CCN(C(=O)c3ccc(F)cc3)CC2)cc1	i	i	i	i	i
COc1ccc(-c2cc(C(=O)Nc3ccc(Br)cc3)no2)cc1	i	i	i	i	i
COc1ccc(-c2nn(-c3ccccc3C)cc2CNC(C)c2cn(C)nc2C)cc1F (stereo not drawn)	i	118*	i	i	i
O=C(NCCc1ccccn1)c1ccc(OC2CCN(CCc3ccccc3)CC2)cc1	i	66*	i	i	i
O=C(CSc1nnc(-c2ccncc2)n1Cc1ccco1)OC1CCCCC1	i	i	i	i	i
CSc1c(C#N)sc(=S)n1-c1ccc(C)cc1	i	i	i	i	-7*
COc1ccc(OC)c(S(=O)(=O)N2CCCC(C(=O)NCc3cccnc3)C2)c1 (stereo not drawn)	i	i	i	i	i
c1ccc2c(c1)nnn2-c1ncnc2sc3c(c12)CCCC3	i	i	i	i	-6*
CCOC(=O)C1(CC2CC2)CCN(Cc2cn[nH]c2-c2ccccc2)CC1	i	48*	i	i	-8*
O=C(N/N=C/c1cccc2ccccc12)c1ccccc1Cl	10*	i	i	i	i
O=C(Nc1ccc(N2CCOCC2)cc1N1CCOCC1)c1ccc([N+](=O)[O-])cc1Cl	i	i	i	i	i
SMILES	TRPC4 PAM	TRPC4 agonist	TRPC6 inhibitor	TRPC6 act	TRPC4 block
O=C(NCCCN1CCCC1=O)c1cccc(NS(=O)(=O)c2ccc(Br)cc2)c1	i	i	i	i	i
CC(C)(C)c1ccc(-c2nc3cc(N)ccc3o2)cc1	18*	i	i	i	i
CCCN(C(=O)COC(=O)C12CCC(=O)N1c1ccccc1S2)c1c(N)n(Cc2ccccc2)c(=O)[nH]c1=O (stereo not drawn)	i	55*	i	i	-7*
Cc1cc(C)n(S(=O)(=O)c2ccc(C(C)(C)C)cc2)n1	i	i	-6.56*	i	i
CCCc1cc(C(=O)Cc2ccc(C(=O)OCC)o2)c(O)cc1O	i	i	-5.46*	i	i
Cc1cc(C)n(C(=O)CNC(=O)c2cccc(Cl)c2)n1	i	i	i	i	i
Cc1nn(C)cc1/C=N/NC(=O)C(C)(C)Oc1ccc(Cl)cc1	11*	i	i	i	i
CCn1c(=O)c2cc(C(=O)N(C)c3cc(C)ccc3OC)sc2c2ccccc21	i	i	i	i	-6*
Cc1ccc(NC(=O)Nc2cccc([N+](=O)[O-])c2)nc1	19*	i	i	i	i
CN1CCN(NC(=O)c2cccc(C(F)(F)F)c2)CC1	i	53*	i	i	i
Cc1cc(OCCCn2ccnc2)ccc1[N+](=O)[O-]	21*	43*	i	i	i
CC(=O)Nc1ccc(C(=O)CSc2cc(C)c3cccc(C)c3n2)cc1	i	i	i	i	i
COc1ccc(-n2c3c(cc(C(=O)NCc4ccco4)c2=O)C(=O)CC(C)(C)C3)cc1	i	i	i	i	-7*
COC(=O)/C=C1\SC(=NC(=O)c2cccc(Cl)c2)NC1=O	i	i	i	i	-6*
Cc1cccc(Cn2c(C(C)(C)C)cc3cccnc32)c1	i	i	i	i	-6*
O=C(/C=C/c1ccc(F)cc1)NNC(=O)CCN1CCN(Cc2ccccc2)CC1	i	50*	i	i	i
Cc1cc(C(C)(C)C)c(O)c(C)c1CC1=NCCN1	17*	i	i	i	i
CN(C)N(Cc1ccccc1)C(=O)C(O)(c1ccccc1)c1ccccc1	i	i	i	i	i
Cc1c(Cl)cccc1NC(=O)CNc1ccccc1F	i	i	i	i	i
Cc1ccccc1CN1CCN(C(=O)CC(C)C)CC1	i	i	i	i	i
Cc1nn(C)c(C(=O)N/N=C/c2cccnc2)c1Br	i	i	i	i	i
NC(=O)C1CCCN(CCc2ccccc2)C1 (stereo not drawn)	i	103*	i	i	i
CCOc1ccccc1C(=O)NC(C(=O)Nc1cccnc1)C(C)C (stereo not drawn)	i	i	i	i	i
CC1C(=O)N2CCCc3cc(NC(=O)COc4ccccc4)cc1c32 (stereo not drawn)	i	i	i	i	i
O=C(COc1ccc(Br)cc1)N1CCN(S(=O)(=O)/C=C/c2ccccc2)CC1	11*	i	i	i	i
CCOC(=O)C1(CCOc2ccccc2)CCN(Cc2ccc3c(c2)OCCO3)CC1	i	61*	i	i	i
CC(C)c1ccc(/C=C2\SC(=S)N(CCC(=O)N3CCCCC3CCO)C2=O)cc1 (stereo not drawn)	i	i	i	i	i
